Laboratory results taken from article PMC9798253 (Protein Science : A Publication of the Protein Society, 2023).

Assays:
[1] = tested on: GST-tagged TRD domain of MECP2 (170–325 of NP_004983); assay: Peptide SPOT array binding of ADD peptides to GST-TRD; settings: 25 nM GST-TRD; 1 h; ECL detection (anti-GST)
In short: (§1)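 The cellulose-bound peptide arrays included alanine-substituted variants. Purified protein was applied for 1 h. Detection used anti-GST (1:12,000) or anti-MBP (1:10,000) for 1 h, then HRP secondary for 1 h.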

[2] = tested on: GST-TRD (TRD domain of MECP2); assay: GST-pulldown of MBP-ADD; assay type: binding; settings: 1 μg each protein; 25 mM Tris/HCl pH 8, 200 mM KCl; 1 h, 6°C; SDS-PAGE
[3] = tested on: ADD D529A/D530A/D531A triple mutant; assay: Peptide SPOT array binding of TRD peptides to ADD triple mutant; set-up: species or system human; settings: 25 nM ADD mutant; 1 h; ECL detection
In short: as §1

| Substance | TRD binding of ADD peptides on SPOT array [1] | further results |
| --- | --- | --- |
| MBP-ADD: ADD domain of DNMT3A (476–614 of Q9Y6K1) as maltose‐binding protein (MBP) fusion |  | pulldown of MBP-ADD by GST-TRD [2]: strong and specific pulldown |
| TRD residues 214–228: 15mer SPOT peptide, TRD residues E214‐T228, WT peptide (EKSPGKLLVKMPFQT) |  | binding of ADD D529A/D530A/D531A triple mutant to TRD peptide on SPOT array [3]: Binding was lost |

Further lines, with some results ahead:

| TRD binding of ADD peptides on SPOT array [1] | Substance | further results |
| --- | --- | --- |
| showed TRD binding with the WT sequence | ADD 496–510: ADD surface peptide on SPOT array, WT sequence |  |
| showed TRD binding with the WT sequence | ADD 522–536: ADD surface peptide on SPOT array, WT sequence |  |
| showed TRD binding with the WT sequence | ADD 592–606: ADD surface peptide on SPOT array, WT sequence |  |
